The results in this text go back to ChEMBL document CHEMBL4373666, “Piperidine carbamate peptidomimetic inhibitors of the serine proteases HGFA, matriptase and hepsin” (Medchemcomm, 2019).

Usually IC50 stands for the concentration at which inhibition is half-maximal.

In test [1] the target is T1, Hepatocyte growth factor activator serine protease (Homo sapiens, UniProt Q04756).
T1 sequence (Q04756 whole entry): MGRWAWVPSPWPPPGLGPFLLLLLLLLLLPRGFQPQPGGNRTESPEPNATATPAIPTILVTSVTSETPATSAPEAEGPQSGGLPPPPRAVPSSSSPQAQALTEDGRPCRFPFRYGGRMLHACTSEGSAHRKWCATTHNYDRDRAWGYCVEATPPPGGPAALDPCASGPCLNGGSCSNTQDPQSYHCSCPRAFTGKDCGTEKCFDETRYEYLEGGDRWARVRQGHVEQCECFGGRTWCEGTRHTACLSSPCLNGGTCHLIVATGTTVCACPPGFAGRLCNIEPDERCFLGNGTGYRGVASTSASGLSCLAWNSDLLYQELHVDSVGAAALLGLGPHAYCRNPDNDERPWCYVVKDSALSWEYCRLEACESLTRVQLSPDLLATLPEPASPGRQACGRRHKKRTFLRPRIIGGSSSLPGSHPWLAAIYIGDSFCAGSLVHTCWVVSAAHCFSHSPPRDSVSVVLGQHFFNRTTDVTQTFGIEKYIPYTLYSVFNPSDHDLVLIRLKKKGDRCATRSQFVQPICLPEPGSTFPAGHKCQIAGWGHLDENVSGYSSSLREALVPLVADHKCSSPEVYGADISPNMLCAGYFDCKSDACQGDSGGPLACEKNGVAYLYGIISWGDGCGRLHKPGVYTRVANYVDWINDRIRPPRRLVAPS
Put plainly: Inhibition of recombinant HGFA serine protease domain (unknown origin) using Boc-QLR-AMC as substrate preincubated for 30 mins followed by substrate addition by fluorescence based assay. Summed up: (§1)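 Fluorogenic kinetic protease assay: Boc-QLR-AMC substrate for HGFA, Boc-QAR-AMC for hepsin. Each inhibitor was tested at eleven concentrations, pre-incubated with the protease, and then substrate was added. Release of fluorescent product was followed kinetically over one hour, and IC50 was taken from the concentration-dependent inhibition of proteolysis.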

The target of test [2] is Serine protease hepsin (Homo sapiens, UniProt P05981). The experiment in a line: Inhibition of recombinant human C-terminal 10-His tagged hepsin (Arg45 to Leu417) expressed in mouse myeloma cells using Boc-QAR-AMC as substrate preincubated for 30 mins followed by substrate addition by fluorescence based assay. Summed up:
as §1

The target of test [3] is T2, Suppressor of tumorigenicity 14 protein (Homo sapiens, UniProt Q9Y5Y6).
T2 sequence (Q9Y5Y6 whole entry): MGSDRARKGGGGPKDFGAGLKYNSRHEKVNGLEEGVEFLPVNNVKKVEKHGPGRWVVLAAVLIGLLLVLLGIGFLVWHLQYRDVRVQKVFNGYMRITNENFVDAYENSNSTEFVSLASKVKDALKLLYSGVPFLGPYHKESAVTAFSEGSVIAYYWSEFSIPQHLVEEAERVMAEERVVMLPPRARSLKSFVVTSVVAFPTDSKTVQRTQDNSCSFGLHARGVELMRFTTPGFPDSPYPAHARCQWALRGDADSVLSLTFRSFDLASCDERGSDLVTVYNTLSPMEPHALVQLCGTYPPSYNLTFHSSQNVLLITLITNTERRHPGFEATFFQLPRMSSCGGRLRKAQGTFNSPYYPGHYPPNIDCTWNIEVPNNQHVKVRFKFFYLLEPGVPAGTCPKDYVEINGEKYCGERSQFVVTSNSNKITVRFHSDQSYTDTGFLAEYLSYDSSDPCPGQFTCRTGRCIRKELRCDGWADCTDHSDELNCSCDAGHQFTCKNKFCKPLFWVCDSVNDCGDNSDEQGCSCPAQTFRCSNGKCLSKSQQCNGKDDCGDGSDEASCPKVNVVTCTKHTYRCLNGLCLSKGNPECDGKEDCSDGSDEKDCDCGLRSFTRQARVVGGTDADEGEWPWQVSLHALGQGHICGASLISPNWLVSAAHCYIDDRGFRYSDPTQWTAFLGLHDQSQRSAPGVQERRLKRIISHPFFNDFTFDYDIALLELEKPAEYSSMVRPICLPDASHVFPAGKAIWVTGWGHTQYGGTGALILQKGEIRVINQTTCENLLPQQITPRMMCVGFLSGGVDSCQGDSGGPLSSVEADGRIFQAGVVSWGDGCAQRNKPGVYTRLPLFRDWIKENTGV
The experiment in a line: Inhibition of recombinant human N-terminal met-His6-tagged matriptase catalytic domain (Gly596 to Val855 residues) expressed in Escherichia coli using Boc-QAR-AMC as substrate preincubated for 30 mins followed by substrate addition by fluorescence based assay.

The target of test [4] is Prothrombin (Homo sapiens, UniProt P00734). The experiment in a line: Inhibition of recombinant thrombin (unknown origin) using D-Phe-Pip-Arg-pNA as substrate preincubated for 30 mins followed by substrate addition by chromogenic assay.
Test [5] deals with Coagulation factor X (Homo sapiens, UniProt P00742). Put plainly: Inhibition of recombinant factor Xa (unknown origin) using Bz-Ile-Glu-Gly-Arg-pNA as substrate preincubated for 30 mins followed by substrate addition by chromogenic assay.
Chain of Coagulation factor X (P00742 41-179 limits assumed): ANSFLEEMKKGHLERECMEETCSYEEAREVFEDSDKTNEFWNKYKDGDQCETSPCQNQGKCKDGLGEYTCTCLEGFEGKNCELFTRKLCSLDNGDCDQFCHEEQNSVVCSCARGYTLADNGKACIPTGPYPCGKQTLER
Chain of Coagulation factor X (P00742 235-488 limits assumed): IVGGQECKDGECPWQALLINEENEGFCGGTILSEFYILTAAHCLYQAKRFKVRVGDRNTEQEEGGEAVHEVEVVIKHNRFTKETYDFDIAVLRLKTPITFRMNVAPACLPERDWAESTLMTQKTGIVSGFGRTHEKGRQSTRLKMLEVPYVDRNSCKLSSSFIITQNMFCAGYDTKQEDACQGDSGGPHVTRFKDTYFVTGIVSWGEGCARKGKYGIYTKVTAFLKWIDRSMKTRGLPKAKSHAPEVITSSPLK

Chain of Serine protease hepsin (P05981 1-162 limits assumed): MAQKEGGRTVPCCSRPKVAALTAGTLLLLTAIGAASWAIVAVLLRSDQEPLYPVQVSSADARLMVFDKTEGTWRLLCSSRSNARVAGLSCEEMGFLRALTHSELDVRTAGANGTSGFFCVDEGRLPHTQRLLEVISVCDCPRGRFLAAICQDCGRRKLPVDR
Chain of Serine protease hepsin (P05981 163-417 limits assumed): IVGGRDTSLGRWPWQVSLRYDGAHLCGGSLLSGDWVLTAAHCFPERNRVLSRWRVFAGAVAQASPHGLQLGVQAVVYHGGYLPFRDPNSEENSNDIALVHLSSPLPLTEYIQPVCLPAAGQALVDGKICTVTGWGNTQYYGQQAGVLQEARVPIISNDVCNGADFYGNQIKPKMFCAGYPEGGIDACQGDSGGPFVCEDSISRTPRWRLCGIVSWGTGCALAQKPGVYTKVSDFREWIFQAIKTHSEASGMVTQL

In the case of `N=C(N)c1cccc(C[C@H](NS(=O)(=O)c2ccc3ccccc3c2)C(=O)N2CCN(C(=O)NCc3ccc(Br)cc3)CC2)c1`, the IC50 in test [1] worked out at 30 µM; in test [2] it was 0.09 µM; in test [3], 8.4 µM.
For `CC1CN(CC2CCN(Cc3ccccc3)CC2)C(=O)N(c2cccc(C(=N)N)c2)C1` (configuration not stated), the IC50 in test [4] came to 11.6 µM; in test [5], 0.38 µM; in test [1] it was 20 µM; in test [2], 1.9 µM; in test [3], 3.2 µM.
Take `CC(C)c1cc(C(C)C)c(S(=O)(=O)N[C@@H](Cc2cccc(C(=N)N)c2)C(=O)N2CCN(C(=O)C3CCNCC3)CC2)c(C(C)C)c1`: the results for the IC50 in test [1] and in test [2] were 11 µM and 14 µM, respectively.
As for `CC(C)C[C@H](NC(=O)OC1(c2ccccc2)CCNCC1)C(=O)N[C@@H](CCCNC(=N)N)C(=O)c1nc2ccccc2s1`, in test [4], the IC50 is above 20 µM.
As for `CC(=O)N1CCC(OC(=O)N[C@@H](CC(C)C)C(=O)N[C@@H](CCCNC(=N)N)C(=O)c2nc3ccccc3s2)CC1`, the IC50 in test [1] was above 20 µM.
`CC(C)C[C@H](NC(=O)OC(c1ccccc1)C1CCNCC1)C(=O)N[C@@H](CCCNC(=N)N)C(=O)c1nc2ccccc2s1` (some centres not stated): the half-inhibitory concentration (IC50) in test [4] and in test [5] was above 20 µM each time.
On to `CCS(=O)(=O)N1CCC(OC(=O)N[C@@H](CC(C)C)C(=O)N[C@@H](CCCNC(=N)N)C(=O)c2nc3ccccc3s2)CC1`, for which the half-maximal inhibitory concentration (IC50) in test [4], in test [5] and in test [1] was above 20 µM throughout.
`CC(=O)N[C@@H](CCCCN)C(=O)N[C@@H](CCC(N)=O)C(=O)N[C@@H](CC(C)C)C(=O)N[C@@H](CCCNC(=N)N)C(=O)c1nc2ccccc2s1`: in test [4], the IC50 was above 20 µM.
For `CC(C)C[C@H](NC(=O)OC1CCN(S(=O)(=O)c2ccccc2)CC1)C(=O)N[C@@H](CCCNC(=N)N)C(=O)c1nc2ccccc2s1`, the half-inhibitory concentration (IC50) in test [4] and in test [5] was above 20 µM each time.
For the compound `CC(C)C[C@H](NC(=O)OC1(Cc2ccccc2)CCNCC1)C(=O)N[C@@H](CCCNC(=N)N)C(=O)c1nc2ccccc2s1`, the IC50 is above 20 µM in test [4]; 6.5 µM in test [5]; 1.2 µM in test [1]; 0.0006 µM in test [2]; 0.03 µM in test [3].
`CC(C)C[C@H](NC(=O)OC1CCN(S(=O)(=O)c2ccc([N+](=O)[O-])cc2[N+](=O)[O-])CC1)C(=O)N[C@@H](CCCNC(=N)N)C(=O)c1nc2ccccc2s1`: in test [1], the IC50 is above 20 µM.
Turning to `N=C(N)NCCC[C@H](NC(=O)[C@H](CC1CCCCC1)NC(=O)OC1(c2ccccc2)CCNCC1)C(=O)c1nc2ccccc2s1`, the IC50 in test [4] and in test [1] was above 20 µM in each case.
Take `CC(=O)N1CCC(CCc2ccccc2)(OC(=O)N[C@@H](CC(C)C)C(=O)N[C@@H](CCCNC(=N)N)C(=O)c2nc3ccccc3s2)CC1`: in test [1], the IC50 was above 20 µM.
`CC(=O)N[C@@H](CO)C(=O)N[C@@H](CCCCN)C(=O)N[C@@H](CC(C)C)C(=O)N[C@@H](CCCNC(=N)N)C(=O)c1nc2ccccc2s1`: the IC50 in test [4] was above 20 µM.
In the case of `CC(C)C[C@H](NC(=O)OC1CCN(S(=O)(=O)c2cccc(F)c2)CC1)C(=O)N[C@@H](CCCNC(=N)N)C(=O)c1nc2ccccc2s1`, in test [1], the half-maximal inhibitory concentration (IC50) is above 20 µM.
Regarding `Cc1cc(C)c(S(=O)(=O)N2CCC(OC(=O)N[C@@H](CC(C)C)C(=O)N[C@@H](CCCNC(=N)N)C(=O)c3nc4ccccc4s3)CC2)c(C)c1`, the IC50 in test [3] is above 20 µM.
